Results taken from ChEMBL document CHEMBL4177603 (Bioorg Med Chem Lett, 2017).

What was measured:
[1] = molecular target: Sodium-dependent serotonin transporter (Homo sapiens) (UniProt P31645); experiment: Displacement of [3H]imipramine from recombinant human […] at 10 uM after 60 mins by scintillation counting method
[2] = molecular target: Sodium-dependent noradrenaline transporter (Homo sapiens, UniProt P23975); experiment: Displacement of [3H]nisoxetine from recombinant human norepinephrine transporter at 10 uM after 120 min by scintillation counting method
[3] = molecular target: Sodium channel protein type 5 subunit alpha (Homo sapiens, UniProt Q14524); experiment: Inhibition of human Nav1.5 expressed in HEK cells by automated patchXpress electrophysiology method; assay type: ADME, cell-based
[4] = Lipophilicity, log D of the compound at pH 7.4; assay type: physicochemical; details: buffer
[5] = Volume of distribution at steady state in dog at 0.3 mg/kg, iv via infusion for 0.5 hrs; assay type: ADME, organism-based, Canis lupus familiaris; details: in vivo, read-out: Vdss
[6] = Primary phase half-life in dog at 0.3 mg/kg, iv via infusion for 0.5 hrs; assay type: ADME, organism-based, Canis lupus familiaris; details: in vivo, read-out: alphat1/2 (converted)
Method in brief: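 Dog IV pharmacokinetics, with half-life reported as two values: α (initial phase) and β (terminal phase) of the disposition profile.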

[7] = Clearance in dog blood at 0.3 mg/kg, iv via infusion for 0.5 hrs; assay type: ADME, organism-based, Canis lupus familiaris; details: whole blood
Method in brief: (§1)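 Blood clearance was calculated from the measured plasma clearance and the measured blood:plasma ratio.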

[8] = Clearance in dog plasma at 0.3 mg/kg, iv via infusion for 0.5 hrs; assay type: ADME, organism-based, Canis lupus familiaris
[9] = Unbound clearance in dog plasma at 0.3 mg/kg, iv via infusion for 0.5 hrs; assay type: ADME, organism-based, Canis lupus familiaris; details: in vivo
[10] = Volume of distribution at steady state in rat at 0.3 mg/kg, iv via infusion for 1 hr; assay type: ADME, organism-based; details: in vivo, read-out: Vdss
[11] = Volume of distribution at steady state in iv dosed mouse; assay type: ADME, organism-based; details: in vivo, read-out: Vdss
[12] = Clearance in iv dosed mouse blood; assay type: ADME, organism-based; details: whole blood; method in brief: as §1
[13] = molecular target: Cytochrome P450 2C9 (Homo sapiens, UniProt P11712); experiment: Inhibition of CYP2C9 (unknown origin); assay type: ADME
[14] = molecular target: Cytochrome P450 1A2 (Homo sapiens, UniProt P05177); experiment: Inhibition of CYP1A2 (unknown origin); assay type: ADME
[15] = molecular target: Cytochrome P450 2C19 (Homo sapiens, UniProt P33261); experiment: Inhibition of CYP2C19 (unknown origin); assay type: ADME
[16] = Protein binding in dog plasma assessed as fraction unbound; assay type: ADME, cell-free, Canis lupus familiaris
[17] = Intrinsic clearance in mouse hepatocytes assessed per million cells; assay type: ADME, cell-based, Hepatocyte; details: read-out: CLH
[18] = Intrinsic clearance in rat hepatocytes assessed per million cells; assay type: ADME, cell-based, Hepatocyte; details: read-out: CLH
[19] = Intrinsic clearance in dog liver microsomes; assay type: ADME, Canis lupus familiaris, microsome; details: read-out: CLH
[20] = molecular target: Alpha-2B adrenergic receptor (Homo sapiens) (UniProt P18089); experiment: Agonist activity at recombinant human alpha2b receptor expressed in HEK293 cells assessed as increase in cAMP accumulation at 10 uM measured after 30 mins by HTRF assay relative to control; assay type: functional, cell-based
[21] = molecular target: Beta-1 adrenergic receptor (Homo sapiens) (UniProt P08588); experiment: Agonist activity at recombinant human beta1 receptor expressed in HEK293 cells assessed as increase in cAMP accumulation at 10 uM after 30 mins by HTRF assay relative to control; assay type: functional, cell-based
[22] = molecular target: D(2) dopamine receptor (Homo sapiens) (UniProt P14416); experiment: Agonist activity at recombinant human D2S receptor expressed in HEK293 cells assessed as effect on impedance at 10 uM by cellular dielectric spectroscopic method relative to control; assay type: cell-based
[23] = molecular target: Endothelin-1 receptor (Homo sapiens) (UniProt P25101); experiment: Agonist activity at human ETA receptor expressed in SK-N-MC cells assessed as increase in calcium flux at 10 uM by fluorimetric method relative to control; assay type: functional, cell-based
[24] = molecular target: Histamine H1 receptor (Homo sapiens) (UniProt P35367); experiment: Agonist activity at human H1 receptor expressed in HEK293 cells assessed as increase in calcium flux at 10 uM by fluorimetric method relative to control; assay type: functional, cell-based
[25] = molecular target: Substance-P receptor (Homo sapiens) (UniProt P25103); experiment: Agonist activity at human NK1 receptor expressed in U373MG cells assessed as increase in calcium flux at 10 uM by fluorimetric method relative to control; assay type: functional, cell-based
[26] = molecular target: Kappa-type opioid receptor (Homo sapiens) (UniProt P41145); experiment: Agonist activity at human KOR assessed as increase in calcium flux at 10 uM by fluorimetric method relative to control; assay type: functional
[27] = molecular target: 5-hydroxytryptamine receptor 1A (Homo sapiens) (UniProt P08908); experiment: Agonist activity at human 5-HT1A receptor expressed in mouse BA/F3 cells assessed as increase in calcium flux at 10 uM by fluorimetric method relative to control; assay type: functional, cell-based
[28] = molecular target: 5-hydroxytryptamine receptor 2B (Homo sapiens) (UniProt P41595); experiment: Agonist activity at human 5-HT2B receptor expressed in CHOK1 cells assessed as increase in IP1 accumulation at 10 uM measured after 30 mins by HTRF method relative to control; assay type: functional, cell-based
[29] = molecular target: 5-hydroxytryptamine receptor 4 (Homo sapiens) (UniProt Q13639); experiment: Agonist activity at recombinant human 5-HT4E expressed in CHOK1 cells assessed as increase in cAMP accumulation at 10 uM measured after 30 mins by HTRF assay relative to control; assay type: functional, cell-based
[30] = molecular target: Vasopressin V1a receptor (Homo sapiens) (UniProt P37288); experiment: Agonist activity at human V1A receptor expressed in CHOK1 cells assessed as increase in calcium flux at 10 uM by fluorimetric method relative to control; assay type: functional, cell-based
[31] = molecular target: Type-1 angiotensin II receptor (Homo sapiens) (UniProt P30556); experiment: Antagonist activity at recombinant human AT1 receptor expressed in HEK293 cells assessed as inhibition of angiotensin2-induced calcium flux at 10 uM by spectrophotometric method relative to control; assay type: functional, cell-based
[32] = molecular target: Histamine H1 receptor (Homo sapiens) (UniProt P35367); experiment: Antagonist activity at human H1 receptor expressed in HEK293 cells assessed as inhibition of histamine-induced calcium flux at 10 uM by fluorimetric method relative to control; assay type: functional, cell-based
[33] = molecular target: Muscarinic acetylcholine receptor M2 (Homo sapiens) (UniProt P08172); experiment: Antagonist activity at recombinant human M2 receptor expressed in CHOK1 cells assessed as inhibition of acetylcholine-induced cAMP accumulation at 10 uM measured after 10 mins by HTRF assay relative to control; assay type: functional, cell-based
[34] = species on record: Rattus norvegicus; experiment: Displacement of [3H]diltiazem from L-type calcium channel diltiazem binding site in rat brain at 10 uM after 120 mins by scintillation counting method
[35] = species on record: Homo sapiens; experiment: Inhibition of GABA-A receptor benzodiazepine site (unknown origin) at 10 uM by radioligand binding assay relative to control
[36] = molecular target: 5-hydroxytryptamine receptor 3A (Homo sapiens) (UniProt P46098); experiment: Displacement of [3H]BRL 43694 from recombinant human 5-HT3 receptor at 10 uM measured after 120 mins by scintillation counting method
[37] = molecular target: cGMP-inhibited 3',5'-cyclic phosphodiesterase 3B (Homo sapiens) (UniProt Q13370); experiment: Inhibition of recombinant human PDE3B at 10 uM using [3H]cAMP as substrate measured after 20 mins by scintillation counting method relative to control
[38] = molecular target: Proto-oncogene tyrosine-protein kinase Src (Homo sapiens) (UniProt P12931); experiment: Inhibition of recombinant human SRC at 10 uM using Ulight-Poly GAT[EAY(1:1:1)]n as substrate after 10 mins by LANCE assay

Sequence of Histamine H1 receptor (Homo sapiens) (P35367 whole entry): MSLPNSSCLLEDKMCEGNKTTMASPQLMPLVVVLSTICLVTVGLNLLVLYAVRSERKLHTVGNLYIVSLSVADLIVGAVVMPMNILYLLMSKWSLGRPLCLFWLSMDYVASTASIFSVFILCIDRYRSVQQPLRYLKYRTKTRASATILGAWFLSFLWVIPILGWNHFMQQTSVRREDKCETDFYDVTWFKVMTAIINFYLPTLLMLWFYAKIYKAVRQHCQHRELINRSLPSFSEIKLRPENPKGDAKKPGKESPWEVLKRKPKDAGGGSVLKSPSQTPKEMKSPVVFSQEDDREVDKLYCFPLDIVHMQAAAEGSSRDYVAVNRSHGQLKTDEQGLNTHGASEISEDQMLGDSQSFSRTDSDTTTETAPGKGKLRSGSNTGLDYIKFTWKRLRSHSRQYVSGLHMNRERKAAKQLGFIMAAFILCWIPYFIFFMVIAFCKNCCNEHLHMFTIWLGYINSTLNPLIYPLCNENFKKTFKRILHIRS
Sequence of D(2) dopamine receptor (Homo sapiens) (P14416 whole entry): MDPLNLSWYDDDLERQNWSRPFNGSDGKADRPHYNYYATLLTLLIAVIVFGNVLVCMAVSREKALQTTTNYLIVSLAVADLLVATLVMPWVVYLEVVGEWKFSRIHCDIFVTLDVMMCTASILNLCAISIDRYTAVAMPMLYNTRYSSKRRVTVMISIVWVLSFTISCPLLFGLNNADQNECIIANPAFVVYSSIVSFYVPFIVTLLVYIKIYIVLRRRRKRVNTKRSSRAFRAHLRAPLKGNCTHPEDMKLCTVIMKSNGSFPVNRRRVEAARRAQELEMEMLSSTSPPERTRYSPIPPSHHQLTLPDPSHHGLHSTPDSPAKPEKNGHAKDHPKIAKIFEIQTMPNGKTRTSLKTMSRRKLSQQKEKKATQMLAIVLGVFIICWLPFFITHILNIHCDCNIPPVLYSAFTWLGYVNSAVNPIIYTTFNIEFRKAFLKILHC
Sequence of 5-hydroxytryptamine receptor 1A (Homo sapiens) (P08908 whole entry): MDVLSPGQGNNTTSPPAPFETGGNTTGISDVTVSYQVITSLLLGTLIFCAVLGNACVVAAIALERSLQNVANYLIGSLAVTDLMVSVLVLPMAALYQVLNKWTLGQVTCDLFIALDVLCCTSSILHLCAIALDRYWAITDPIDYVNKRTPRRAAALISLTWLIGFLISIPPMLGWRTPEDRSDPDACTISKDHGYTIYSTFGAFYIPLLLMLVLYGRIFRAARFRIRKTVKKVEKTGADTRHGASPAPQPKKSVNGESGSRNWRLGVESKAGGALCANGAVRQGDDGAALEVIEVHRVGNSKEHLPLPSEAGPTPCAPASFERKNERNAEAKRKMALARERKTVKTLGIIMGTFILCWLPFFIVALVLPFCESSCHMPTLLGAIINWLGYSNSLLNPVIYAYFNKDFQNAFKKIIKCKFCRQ
Sequence of Sodium-dependent noradrenaline transporter (P23975 whole entry): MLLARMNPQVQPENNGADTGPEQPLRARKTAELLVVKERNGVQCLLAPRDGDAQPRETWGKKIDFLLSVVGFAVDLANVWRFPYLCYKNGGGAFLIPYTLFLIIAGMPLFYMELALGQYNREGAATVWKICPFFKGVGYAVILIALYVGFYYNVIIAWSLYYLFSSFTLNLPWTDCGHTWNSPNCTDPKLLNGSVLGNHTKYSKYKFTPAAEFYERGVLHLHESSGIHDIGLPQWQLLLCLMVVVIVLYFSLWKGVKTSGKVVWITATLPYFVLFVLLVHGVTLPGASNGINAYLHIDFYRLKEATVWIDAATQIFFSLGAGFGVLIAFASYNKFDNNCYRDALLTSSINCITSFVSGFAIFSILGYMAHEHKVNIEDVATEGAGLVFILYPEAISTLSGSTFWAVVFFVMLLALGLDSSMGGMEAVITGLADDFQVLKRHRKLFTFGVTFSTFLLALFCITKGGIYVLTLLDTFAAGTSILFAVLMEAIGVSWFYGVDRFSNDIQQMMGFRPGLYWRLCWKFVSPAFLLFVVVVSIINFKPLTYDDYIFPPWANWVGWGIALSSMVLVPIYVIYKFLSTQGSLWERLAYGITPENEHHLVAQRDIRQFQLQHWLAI
Sequence of Kappa-type opioid receptor (Homo sapiens) (P41145 whole entry): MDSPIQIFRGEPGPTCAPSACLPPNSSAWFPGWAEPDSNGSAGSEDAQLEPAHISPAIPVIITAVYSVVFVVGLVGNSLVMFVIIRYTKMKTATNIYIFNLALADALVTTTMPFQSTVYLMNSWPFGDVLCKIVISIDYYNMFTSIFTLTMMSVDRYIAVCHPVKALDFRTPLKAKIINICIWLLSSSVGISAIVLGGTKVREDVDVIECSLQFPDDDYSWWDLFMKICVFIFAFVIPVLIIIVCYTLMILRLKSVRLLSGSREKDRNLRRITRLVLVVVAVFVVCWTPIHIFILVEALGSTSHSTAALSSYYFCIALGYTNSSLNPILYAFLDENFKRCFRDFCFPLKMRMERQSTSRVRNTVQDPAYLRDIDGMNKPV
Sequence of Vasopressin V1a receptor (Homo sapiens) (P37288 whole entry, looked up): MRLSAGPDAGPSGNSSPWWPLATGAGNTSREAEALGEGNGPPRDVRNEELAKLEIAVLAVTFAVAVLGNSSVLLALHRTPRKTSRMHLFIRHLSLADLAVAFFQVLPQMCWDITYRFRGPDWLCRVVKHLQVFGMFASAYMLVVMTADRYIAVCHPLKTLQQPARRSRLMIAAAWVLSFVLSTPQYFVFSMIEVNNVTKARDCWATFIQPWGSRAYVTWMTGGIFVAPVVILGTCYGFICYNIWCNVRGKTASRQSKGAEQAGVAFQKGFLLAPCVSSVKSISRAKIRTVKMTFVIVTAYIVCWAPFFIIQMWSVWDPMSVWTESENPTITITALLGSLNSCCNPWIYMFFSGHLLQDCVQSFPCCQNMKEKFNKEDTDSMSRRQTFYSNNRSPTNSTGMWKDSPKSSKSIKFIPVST
Sequence of 5-hydroxytryptamine receptor 2B (Homo sapiens) (P41595 whole entry): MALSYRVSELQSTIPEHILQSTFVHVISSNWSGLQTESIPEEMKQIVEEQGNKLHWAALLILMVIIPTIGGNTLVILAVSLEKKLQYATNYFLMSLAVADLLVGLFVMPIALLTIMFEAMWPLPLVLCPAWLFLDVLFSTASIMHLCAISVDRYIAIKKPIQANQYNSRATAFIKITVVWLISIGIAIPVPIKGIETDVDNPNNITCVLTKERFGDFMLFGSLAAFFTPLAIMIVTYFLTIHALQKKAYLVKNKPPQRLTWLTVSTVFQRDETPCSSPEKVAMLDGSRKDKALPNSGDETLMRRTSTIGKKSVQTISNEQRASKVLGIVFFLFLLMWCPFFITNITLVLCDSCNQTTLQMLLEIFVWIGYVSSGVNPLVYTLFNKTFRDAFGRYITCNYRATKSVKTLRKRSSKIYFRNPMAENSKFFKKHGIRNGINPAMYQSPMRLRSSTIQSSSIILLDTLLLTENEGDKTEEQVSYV
Sequence of Alpha-2B adrenergic receptor (Homo sapiens) (P18089 whole entry): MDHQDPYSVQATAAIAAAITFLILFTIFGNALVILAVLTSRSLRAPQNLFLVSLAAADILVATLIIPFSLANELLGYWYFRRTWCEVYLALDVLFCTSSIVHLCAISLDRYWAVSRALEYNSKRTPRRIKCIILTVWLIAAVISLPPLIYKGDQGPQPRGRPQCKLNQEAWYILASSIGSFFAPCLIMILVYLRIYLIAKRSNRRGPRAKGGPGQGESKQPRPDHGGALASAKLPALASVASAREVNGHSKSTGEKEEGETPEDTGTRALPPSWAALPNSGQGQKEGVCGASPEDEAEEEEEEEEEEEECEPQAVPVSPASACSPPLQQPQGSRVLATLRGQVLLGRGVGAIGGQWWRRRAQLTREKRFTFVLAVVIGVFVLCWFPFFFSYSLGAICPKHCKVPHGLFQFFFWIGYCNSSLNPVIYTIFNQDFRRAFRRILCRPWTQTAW
Sequence of Cytochrome P450 1A2 (P05177 whole entry): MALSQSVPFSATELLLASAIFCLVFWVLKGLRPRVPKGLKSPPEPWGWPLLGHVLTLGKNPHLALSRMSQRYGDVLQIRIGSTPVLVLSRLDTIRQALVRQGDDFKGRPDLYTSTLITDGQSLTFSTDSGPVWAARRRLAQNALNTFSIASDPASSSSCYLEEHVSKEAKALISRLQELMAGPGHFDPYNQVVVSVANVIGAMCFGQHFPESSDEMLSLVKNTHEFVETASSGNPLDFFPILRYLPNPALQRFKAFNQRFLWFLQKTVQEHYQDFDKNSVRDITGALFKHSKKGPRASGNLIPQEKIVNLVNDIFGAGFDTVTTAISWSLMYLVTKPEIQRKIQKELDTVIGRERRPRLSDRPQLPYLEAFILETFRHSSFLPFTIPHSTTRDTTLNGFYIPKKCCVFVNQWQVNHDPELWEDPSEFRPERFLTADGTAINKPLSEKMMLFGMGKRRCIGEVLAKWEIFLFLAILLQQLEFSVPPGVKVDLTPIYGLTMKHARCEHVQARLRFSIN
Sequence of Beta-1 adrenergic receptor (Homo sapiens) (P08588 whole entry, looked up): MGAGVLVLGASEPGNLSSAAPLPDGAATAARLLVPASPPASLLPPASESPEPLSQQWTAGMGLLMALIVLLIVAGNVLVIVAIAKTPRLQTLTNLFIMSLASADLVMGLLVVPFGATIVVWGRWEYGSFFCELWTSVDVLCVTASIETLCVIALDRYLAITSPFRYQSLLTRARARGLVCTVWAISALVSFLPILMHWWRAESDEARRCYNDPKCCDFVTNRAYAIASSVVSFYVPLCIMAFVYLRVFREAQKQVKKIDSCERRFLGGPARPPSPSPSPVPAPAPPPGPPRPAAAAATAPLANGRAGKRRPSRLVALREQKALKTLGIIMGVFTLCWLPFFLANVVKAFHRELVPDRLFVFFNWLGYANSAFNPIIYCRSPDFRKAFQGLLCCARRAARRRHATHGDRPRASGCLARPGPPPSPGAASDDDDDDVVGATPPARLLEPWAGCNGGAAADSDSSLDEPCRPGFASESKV

## N#Cc1cc(S(=O)(=O)Nc2ncns2)ccc1Oc1ccc(-c2cccc(C(F)(F)F)c2)cc1-c1ccnc(CNCCC2CCNCC2)c1
[1]
  inhibition: 40%
[2]
  inhibition: 80%
[3]
  IC50: 2 to 2.59 µM
[4]
  logD: 2.37 to 2.4
[5]
  Vd: 0.46 L/kg
[6]
  half-life: 3.42 min
[7]
  clearance: 2.39 L/h/kg
[8]
  clearance: 1.07 L/h/kg
[9]
  CL free: 285.5 L/h/kg
[10]
  Vd: 0.59 L/kg
[11]
  Vd: 0.54 L/kg
[12]
  clearance: 4.03 L/h/kg
[13]
  IC50: 3.75 µM
[14]
  IC50: > 30 µM
[15]
  IC50: 1.32 µM
[16]
  fraction unbound: 0.00374
[17]
  hepatocyte CLint: < 3 µL/min/1e6 cells
[18]
  hepatocyte CLint: < 6 µL/min/1e6 cells
[19]
  microsomal CLint: < 18.1 µL/min/mg
[20]
  Activity: -2%
[21]
  Activity: -4%
[22]
  Activity: -2%
[23]
  Activity: 8%
[24]
  Activity: 4%
[25]
  Activity: 0%
[26]
  Activity: 15%
[27]
  Activity: -34%
[28]
  Activity: 1%
[29]
  Activity: 0%
[30]
  Activity: -4%
[31]
  inhibition: -2%
[32]
  inhibition: -5%
[33]
  inhibition: 24%
[34]
  inhibition: 40%
[35]
  inhibition: 35%
[36]
  inhibition: 27%
[37]
  inhibition: -1%
[38]
  inhibition: 9%
